Data published in ChEMBL document CHEMBL4371072, “Structure-Activity Relationship Studies and Plasmodium Life Cycle Profiling Identifies Pan-Active N-Aryl-3-trifluoromethyl Pyrido[1,2- a]benzimidazoles Which Are Efficacious in an in Vivo Mouse Model of Malaria” (J Med Chem, 2019).

Tests used:
Hemozoin = test: Inhibition of beta hematin formation after 5 hrs by NP40 detergent-based assay
Plasmodium berghei [1] = test: Antimalarial activity against GFP-fused Plasmodium berghei ANKA infected in NMRI mouse assessed as host mean survival time at 30 mg/kg, po administered for 4 consecutive days; format: functional
In short: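 NMRI mice infected intravenously with P. berghei; oral treatment at 4, 24, 48 and 72 h post-infection (4 x 50 mg/kg), vehicle to controls; reference drug 4 x 30 mg/kg orally on four consecutive days. Parasitemia compared with untreated controls; mean survival days recorded; cure if no parasitemia 30 days after treatment.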

Plasmodium falciparum [2] = test: (§1) Antiplasmodial activity against chloroquine-sensitive asexual blood stage of Plasmodium falciparum NF54 infected in human RBC assessed as reduction in [3H]hypoxanthine incorporation preincubated for 48 hrs followed by [3H]hypoxanthine addition measured after 24 hrs by liquid scintillation counting method; format: functional, organism-based
In short: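 Asexual blood-stage P. falciparum NF54 assay, run as a modified [3H]-hypoxanthine incorporation assay. Values are the mean of n ≥ 2 assays; determinations differing more than 3-fold were excluded. Chloroquine and artesunate served as controls.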

Plasmodium falciparum [3] = test: as §1, with “chloroquine-resistant” for “chloroquine-sensitive”, “K1” for “NF54”; format: functional, organism-based
In short: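 Asexual blood-stage P. falciparum K1 (multidrug resistant) screened by modified [3H]-hypoxanthine incorporation assay; IC50 as mean of n ≥ 2 assays, replicates differing above 3-fold excluded; chloroquine and artesunate controls.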

[4] = Resistance index, ratio of IC50 for chloroquine-resistant asexual blood stage of Plasmodium falciparum K1 infected in human RBC to IC50 for chloroquine-sensitive asexual blood stage of Plasmodium falciparum NF54 infected in human RBC; format: functional
Plasmodium berghei [5] = test: Antimalarial activity against liver stage form of luciferase transfected Plasmodium berghei sporozoites infected in human HuH7 cells preincubated with host cells for 1 hr followed by plasmodial infection and measured after 48 hrs by bioluminescence method; format: functional, organism-based; conditions: Huh-7
Plasmodium falciparum [6] = test: Antiplasmodial activity against chloroquine-sensitive final late stage of Plasmodium falciparum NF54-Mal8p1.16-GFP-Luc gametocytes after 24 hrs by BacTiter-Glo assay; format: functional, organism-based; conditions: NF54, 24 h
In short: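 Late-stage PfNF54 gametocytes produced in vitro; gametocytocidal IC50 via luciferase reporter and ATP bioluminescence platforms; n=3 independent biological replicates in technical triplicates, ± S.E.M.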

CHO = test: Cytotoxicity against CHO cells after 48 hrs by MTT assay; format: cell-based; conditions: Cricetulus griseus
[7] = Selectivity index, ratio of IC50 for CHO cells to IC50 for chloroquine-sensitive asexual blood stage of Plasmodium falciparum NF54 infected in human RBC; format: toxicity; conditions: Chinese hamster, read-out: Ratio IC50
In short: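 Selectivity index taken as the ratio of the CHO-cell IC50 to the P. falciparum NF54 IC50.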

hERG (KCNH2) [8] = target: T1, hERG (KCNH2) (Homo sapiens, UniProt Q12809); test: Inhibition of human ERG expressed in CHO cells assessed as reduction in peak channel current at 0.3 uM by IonWork patch-clamp electrophysiology method relative to control; format: cell-based; conditions: CHO cells expressing human ERG
T1 sequence (Q12809 whole entry): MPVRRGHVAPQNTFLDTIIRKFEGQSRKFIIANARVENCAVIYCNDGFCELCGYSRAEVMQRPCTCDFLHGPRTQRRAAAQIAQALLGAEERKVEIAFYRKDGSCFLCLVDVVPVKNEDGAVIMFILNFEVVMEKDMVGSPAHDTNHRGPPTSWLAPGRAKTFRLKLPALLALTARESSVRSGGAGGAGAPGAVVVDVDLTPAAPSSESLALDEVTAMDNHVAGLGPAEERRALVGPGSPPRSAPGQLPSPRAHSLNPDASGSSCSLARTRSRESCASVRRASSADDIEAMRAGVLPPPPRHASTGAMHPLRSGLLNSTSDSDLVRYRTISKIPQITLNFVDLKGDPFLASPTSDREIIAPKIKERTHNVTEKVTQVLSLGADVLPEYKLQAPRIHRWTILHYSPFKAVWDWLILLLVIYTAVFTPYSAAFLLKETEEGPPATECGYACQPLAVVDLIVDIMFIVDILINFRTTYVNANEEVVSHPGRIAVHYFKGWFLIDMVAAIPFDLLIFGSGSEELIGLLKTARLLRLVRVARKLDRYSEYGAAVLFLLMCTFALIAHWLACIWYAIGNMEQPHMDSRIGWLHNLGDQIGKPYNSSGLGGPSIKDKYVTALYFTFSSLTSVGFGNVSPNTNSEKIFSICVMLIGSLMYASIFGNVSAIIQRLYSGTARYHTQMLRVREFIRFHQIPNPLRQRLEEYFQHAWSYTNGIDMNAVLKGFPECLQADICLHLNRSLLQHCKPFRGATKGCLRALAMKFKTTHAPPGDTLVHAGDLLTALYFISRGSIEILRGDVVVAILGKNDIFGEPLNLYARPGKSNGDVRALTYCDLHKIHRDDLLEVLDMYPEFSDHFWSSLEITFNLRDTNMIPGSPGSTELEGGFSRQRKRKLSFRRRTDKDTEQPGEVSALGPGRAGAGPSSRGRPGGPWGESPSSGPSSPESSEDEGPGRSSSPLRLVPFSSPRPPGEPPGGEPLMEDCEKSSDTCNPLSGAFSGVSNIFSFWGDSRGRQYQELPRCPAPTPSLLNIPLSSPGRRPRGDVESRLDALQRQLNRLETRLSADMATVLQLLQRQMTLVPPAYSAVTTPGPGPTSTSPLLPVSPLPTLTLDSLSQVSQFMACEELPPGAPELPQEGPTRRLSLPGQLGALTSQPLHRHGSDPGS

hERG (KCNH2) [9] = target: T1, hERG (KCNH2); test: Inhibition of human ERG expressed in CHO cells assessed as reduction in peak channel current at 10 uM by IonWork patch-clamp electrophysiology method relative to control; format: cell-based; conditions: CHO cells expressing human ERG
In short: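 hERG potassium channel profiled by IonWorks patch-clamp electrophysiology, with 10 μM as the highest concentration tested. Values are the mean of 3 results from experiments run as biological and technical triplicates.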

[10] = target: Voltage-gated inwardly rectifying potassium channel KCNH2 (Homo sapiens, UniProt Q12809); test: Inhibition of human ERG expressed in CHO cells assessed as reduction in peak channel current by IonWork patch-clamp electrophysiology method; format: cell-based
Voltage-gated inwardly rectifying potassium channel KCNH2, sequence (Q12809 whole entry): as above

Plasmodium falciparum [11] = test: Ratio of IC50 for early stage of Plasmodium falciparum NF54-PfS16-GFP-Luc gametocytes to IC50 for late stage of Plasmodium falciparum NF54-Mal8p1.16-GFP-Luc gametocytes; format: functional
Plasmodium falciparum [12] = test: Ratio of IC50 for late stage of Plasmodium falciparum NF54-Mal8p1.16-GFP-Luc gametocytes to IC50 for early stage of Plasmodium falciparum NF54-PfS16-GFP-Luc gametocytes; format: functional
[13] = Metabolic stability in Balb/c mouse liver microsomes assessed as parent compound remaining at 0.1 uM after 30 mins in presence of NADPH by LC-MS/MS analysis
[14] = Half life in Balb/c mouse liver microsomes at 0.1 uM in presence of NADPH by LC-MS/MS analysis
[15] = Metabolic stability in human liver microsomes assessed as parent compound remaining at 0.1 uM after 30 mins in presence of NADPH by LC-MS/MS analysis
[16] = Half life in human liver microsomes at 0.1 uM in presence of NADPH by LC-MS/MS analysis

Row | Compound | IC50 (Plasmodium falciparum [2]) [nM] | IC50 (Plasmodium falciparum [3]) [nM] | Ratio IC50 [4] | IC50 (Plasmodium berghei [5]) [nM] | IC50 (Plasmodium falciparum [6]) [nM] | IC50 (CHO) [nM] | selectivity ratio [7] | inhibition at 0.3 µM (hERG (KCNH2) [8]) [%] | inhibition at 10 µM (hERG (KCNH2) [9]) [%] | IC50 [10] [nM] | other results
1 | CCN(CC)CCCC(C)Nc1ccnc2cc(Cl)ccc12 (stereo unspecified) [CHLOROQUINE] |  |  |  |  |  |  |  |  |  |  | IC50 (Hemozoin): 18000 nM; MST (Plasmodium berghei [1]): 21 days
2 | N#Cc1c(C(F)(F)F)cc(NCc2cccs2)n2c1nc1cc(Cl)c(Cl)cc12 | 310 | 140 | 0.45 | 140 | 1670 | 8480 | 27 | 6.13 | < 40 | > 10000 | 
3 | Cc1ccc(CNc2cc(C(F)(F)F)c(C#N)c3nc4cc(Cl)c(Cl)cc4n23)cc1 | 400 |  |  |  | 600 | 6060 | 15 |  |  |  | Ratio IC50 (Plasmodium falciparum [11]): 0.2; Ratio IC50 (Plasmodium falciparum [12]): 6; remaining at 0.5 h, 0.1 µM ([13]; microsomes): 69%; half-life at 0.1 µM ([14]; microsomes): 56 min; remaining at 0.5 h, 0.1 µM ([15]; microsomes): 91%; half-life at 0.1 µM ([16]; microsomes): > 150 min
4 | N#Cc1c(C(F)(F)F)cc(NCc2ccco2)n2c1nc1cc(Cl)c(Cl)cc12 | 440 | 230 | 0.52 | 60 | 2000 | 4840 | 10 | 6.82 | < 40 | > 10000 | remaining at 0.5 h, 0.1 µM ([13]; liver microsomes): 66%; half-life at 0.1 µM ([14]; liver microsomes): 50 min; remaining at 0.5 h, 0.1 µM ([15]; liver microsomes): 100%; half-life at 0.1 µM ([16]; liver microsomes): > 150 min
